# Test results published in ChEMBL document CHEMBL1124553, “Brain-specific chemical delivery systems for beta-lactam antibiotics. In vitro and in vivo studies of some dihydropyridine and dihydroisoquinoline derivatives of benzylpenicillin in rats” (J Med Chem, 1989).
# Columns and labels:
# Rattus norvegicus [1] = assay: Concentration of compound in rat brain after intravenous injection of 20 mg/kg benzyl-penicillin after 1 min; type: functional, organism-based; design: dose 20 mg/kg
# How it was run: (§1)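 Male Sprague-Dawley rats (200-250 g), conscious, received 60 µmol/kg (equimolar to 20 mg/kg benzylpenicillin) by tail-vein injection. Benzylpenicillin K was given in water/ethanol/propylene glycol, and the delivery systems in ethanol:propylene glycol 7:3, at 20 mg/mL. Rats were decapitated at set times (4-6 per point), with trunk blood heparinized and brain, kidney, liver and lung frozen. Benzylpenicillin was measured by disk microbioassay (Bacillus subtilis ATCC 6633) after >5-volume sterile-water dilution or homogenization, against matrix calibration curves; assay limit 0.05 µg/mL.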
# Rattus norvegicus [2] = assay: Concentration of compound in rat brain after intravenous injection of 20 mg/kg benzyl-penicillin after 10 min; type: functional, organism-based; design: dose 20 mg/kg; how it was run: as §1
# Oryctolagus cuniculus [3] = species on record: Oryctolagus cuniculus; assay: Pseudo first-order rate constant (K) for disappearance of compound from rabbit 10% brain homogenate; type: ADME
# How it was run: (§2)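 Freshly collected whole blood (rat trunk blood; rabbit) or 10% w/v brain homogenate made in pH 7.4 phosphate buffer (μ = 0.15), prewarmed to 37 °C. Compound added from 8 mM DMSO stock to a final 40 μM. Timed 0.3 mL samples were quenched in 8% DMSO/acetonitrile, centrifuged, filtered and analysed by reversed-phase C8 HPLC-UV. K came from linear regression of log peak height versus time; n=3 animal samples.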
# [4] = Half-life for disappearance of compound from rat 10% brain homogenate; type: ADME
# How it was run: (§3)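 Freshly collected whole blood, or 10% w/v brain homogenate in pH 7.4 phosphate buffer (ionic strength 0.15), was prewarmed to 37 °C. Compound was spiked from an 8 mM DMSO stock to 40 µM final. Timed samples were quenched in 8% DMSO/acetonitrile, centrifuged, filtered and analyzed by reversed-phase C8 HPLC with UV detection. K came from linear regression of log peak height versus time, with t1/2 derived from it. Values are mean ± SE of three determinations in different animal samples.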
# [5] = Pseudo first-order rate constant (K) for disappearance of compound from rat whole blood; type: ADME, tissue-based; how it was run: as §2
# Rattus norvegicus [6] = assay: Concentration of compound in rat blood after intravenous injection of 20 mg/kg benzyl-penicillin after 1 min; type: functional, organism-based; design: dose 20 mg/kg; how it was run: as §1
# Rattus norvegicus [7] = assay: Concentration of compound in rat blood after intravenous injection of 20 mg/kg benzyl-penicillin after 40 min; type: functional, organism-based; design: dose 20 mg/kg; how it was run: as §1
# Rattus norvegicus [8] = assay: Concentration of compound in rat brain after intravenous injection of 20 mg/kg benzyl-penicillin after 3 min; type: functional, organism-based; design: dose 20 mg/kg; how it was run: as §1
# Rattus norvegicus [9] = assay: Concentration of compound in rat brain after intravenous injection of 20 mg/kg benzyl-penicillin after 60 min;Below detection limit.; type: functional, organism-based; design: dose 20 mg/kg; how it was run: as §1
# Rattus norvegicus [10] = assay: Concentration of compound in rat brain after intravenous injection of 20 mg/kg benzyl-penicillin after 20 min;Below detection limit.; type: functional, organism-based; design: dose 20 mg/kg; how it was run: as §1
# Canis familiaris = species on record: Canis familiaris; assay: Pseudo first-order rate constant (K) for disappearance of compound from dog whole blood; type: ADME, organism-based, Canis lupus familiaris; how it was run: as §3
# Homo sapiens = species on record: Homo sapiens; assay: Pseudo first-order rate constant (K) for disappearance of compound from human whole blood; type: ADME, organism-based; how it was run: as §3
# [11] = Half-life for disappearance of compound from rabbit whole blood; type: ADME, organism-based, Oryctolagus cuniculus; how it was run: as §3
# Rattus norvegicus [12] = assay: Concentration of compound in rat brain after intravenous injection of 20 mg/kg benzyl-penicillin after 40 min;Below detection limit.; type: functional, organism-based; design: dose 20 mg/kg; how it was run: as §1
# Rattus norvegicus [13] = species on record: Rattus norvegicus; assay: Pseudo first-order rate constant (K) for disappearance of compound from rat 10% brain homogenate; type: ADME; how it was run: as §2
# [14] = Half-life for disappearance of compound from human whole blood; type: ADME, organism-based; how it was run: as §3
# Rattus norvegicus [15] = assay: Concentration of compound in rat blood after intravenous injection of 20 mg/kg benzyl-penicillin after 5 min; type: functional, organism-based; design: dose 20 mg/kg; how it was run: as §1
# [16] = Half-life for disappearance of compound from rabbit 10% brain homogenate; type: ADME, Oryctolagus cuniculus; how it was run: as §3
# Rattus norvegicus [17] = assay: Concentration of compound in rat brain after intravenous injection of 20 mg/kg benzyl-penicillin after 5 min; type: functional, organism-based; design: dose 20 mg/kg; how it was run: as §1
# [18] = Half-life for disappearance of compound from rat whole blood; type: ADME, organism-based; how it was run: as §3
# Rattus norvegicus [19] = assay: Concentration of compound in rat blood after intravenous injection of 20 mg/kg benzyl-penicillin after 60 min; type: functional, organism-based; design: dose 20 mg/kg; how it was run: as §1
# Rattus norvegicus [20] = assay: Concentration of compound in rat blood after intravenous injection of 20 mg/kg benzyl-penicillin after 10 min; type: functional, organism-based; design: dose 20 mg/kg; how it was run: as §1
# Rattus norvegicus [21] = assay: Concentration of compound in rat blood after intravenous injection of 20 mg/kg benzyl-penicillin after 3 min; type: functional, organism-based; design: dose 20 mg/kg; how it was run: as §1
# [22] = Half-life for disappearance of compound from dog whole blood; type: ADME, organism-based, Canis lupus familiaris; how it was run: as §3
# Rattus norvegicus [23] = assay: Concentration of compound in rat blood after intravenous injection of 20 mg/kg benzyl-penicillin after 20 min; type: functional, organism-based; design: dose 20 mg/kg; how it was run: as §1
# Oryctolagus cuniculus [24] = species on record: Oryctolagus cuniculus; assay: Pseudo first-order rate constant (K) for disappearance of compound from rabbit whole blood; type: ADME, organism-based; how it was run: as §2
K (Oryctolagus cuniculus [3]),half-life [4],K [5],K (Canis familiaris),K (Homo sapiens),half-life [11],K (Rattus norvegicus [13]),half-life [14],half-life [16],half-life [18],half-life [22],K (Oryctolagus cuniculus [24]),SMILES,Concentration (Rattus norvegicus [1]),Concentration (Rattus norvegicus [6]),Concentration (Rattus norvegicus [8]),Concentration (Rattus norvegicus [15]),Concentration (Rattus norvegicus [20]),Concentration (Rattus norvegicus [21]),Concentration (Rattus norvegicus [23]),further results
0.152 min⁻¹,5.7 min,2.712 min⁻¹,0.123 min⁻¹,0.037 min⁻¹,1.3 min,0.125 min⁻¹,19.4 min,4.6 min,0.3 min,5.7 min,0.553 min⁻¹,CN1C=CCC(C(=O)NCCOC(=O)C2N3C(=O)C(NC(=O)Cc4ccccc4)C3SC2(C)C)=C1 (stereo unspecified),0.2 µg/mL,5 µg/mL,0.3 µg/mL,3.8 µg/mL,4.9 µg/mL,7.3 µg/mL,0.8 µg/mL,Concentration (Rattus norvegicus [2]): 0.1 µg/mL; Concentration (Rattus norvegicus [7]): 0.3 µg/mL; Concentration (Rattus norvegicus [9]): Below limit of detection; Concentration (Rattus norvegicus [10]): Below limit of detection; Concentration (Rattus norvegicus [12]): Below limit of detection; Concentration (Rattus norvegicus [17]): 0.2 µg/mL; Concentration (Rattus norvegicus [19]): 0.2 µg/mL
0.03 min⁻¹,92.1 min,0.362 min⁻¹,0.048 min⁻¹,0.078 min⁻¹,3 min,0.008 min⁻¹,9.1 min,23.4 min,1.9 min,14.5 min,0.23 min⁻¹,C[n+]1cccc(C(=O)NCCOC(=O)C2N3C(=O)C(NC(=O)Cc4ccccc4)C3SC2(C)C)c1.[I-] (stereo unspecified),–,–,–,–,–,–,–,–
–,28.3 min,1.083 min⁻¹,0.062 min⁻¹,–,–,0.025 min⁻¹,–,–,0.6 min,11.4 min,–,CN1C=c2ccccc2=C(C(=O)NCCOC(=O)C2N3C(=O)C(NC(=O)Cc4ccccc4)C3SC2(C)C)C1 (stereo unspecified),0.2 µg/mL,6.6 µg/mL,0.2 µg/mL,2.5 µg/mL,1.2 µg/mL,3 µg/mL,0.2 µg/mL,–
